H9c2 protect – myocardial damage modulation in H9c2 cells; AID 588492; actives 0.63% (n = 360,000); H9c2 cardiomyocytes, H2O2 injury protection, ATPLite, 2 h; protection from H2O2 cell death, % at 20 µM;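 active = compounds giving at least 50% protection of heart cells from peroxide-induced death in the single-dose screen, raw or plate-pattern-corrected value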
UPR XBP1 act – activators of adaptive arm of unfolded protein response (XBP1). CHO-XBP1 luciferase reporter, IRE1-XBP1 UPR activation, luminescence; percent of tunicamycin response, DMSO as zero. activation, % at 20 µM. actives 0.33% (n = 330,000). AID 463104;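 active = versus positive control, 20 µM dose yields 30% or more activation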
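Material: IRE1-XBP1 luciferase reporter CHO line / Quantity: one thousand reporter cells per well / Buffer or medium: F12 with 10% serum / Compound: 20 µM single concentration, DMSO 1% / Times: 6 h treatment, 37 °C / Detection: Steady-Glo luciferase glow luminescence, 10 min after reagent addition / Benchmarks: tunicamycin high, DMSO low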
hiPSC survival – increases survival of single human iPS cells; survival enhancement, % at 20 µM; hiPSC single-cell survival, ATPlite luminescence; 100% = ROCK inhibitor wells, 0% = DMSO; actives 0.044% (n = 360,000); AID 602274; in the data active = survival enhancement above about 18%;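 also: cells exposed to compounds for 16 hours before the ATP read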
CHOP UPR activ – apoptotic UPR (CHOP) activation | CHO-CHOP luciferase reporter, luminescence; percent of tunicamycin response over DMSO baseline | actives 0.34% (n = 330,000) | activation, % at 10 µM;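 active = at 10 µM dose, activation of 40% or more, normalized to positive control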
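Test system: CHO CHOP reporter cells. Input: 500 CHO-CHOP cells per well. Medium: F12 with 10% FBS. Technique: luciferase luminescence. Measure: percent activation relative to tunicamycin control. Dosing: 10 µM compound, 0.5% DMSO. Timing: 16-18 h cell attachment, then 6 h compound exposure, 37 °C.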
CHOP inhibitor – blocks CHOP induction under ER stress; CHO-K1 CHOP-promoter luciferase, tunicamycin-induced, 15-18 h; actives 3.8% (n = 220,000); inhibition, % at 10 µM;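 active = compounds that reduced the stress-induced luciferase reporter signal by more than about 70% of percent inhibition, limit read from the data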
A number is an active result; 0 = inactive; - = no result shown. This excerpt belongs to a sample that is enriched for hits.

SMILES	H9c2 protect	UPR XBP1 act	hiPSC survival	CHOP UPR activ	CHOP inhibitor
Cc1cc(C)cc(OCC(=O)N2N=C(C(F)(F)F)CC2(O)C(C)(C)C)c1 (stereo not given)	0	0	0	0	78.3
Cc1cc(C(=O)Nc2sc(C)c(C)c2C#N)c(C)o1	0	0	0	0	75
COc1cc(CN2CCCC(CCC(=O)NCc3ccc(C)o3)C2)cc2c1OCO2 (stereo not given)	0	0	0	0	86.1
CCOc1ccc(NC(=O)c2ccc(NC(=O)Cc3n[nH]c(=O)c4ccccc34)cc2)cc1	0	0	0	0	0
O=C1CSCc2nc3ccccc3n21	0	-	0	-	-
CC1Cc2ccccc2N1C(=O)CSc1nnc(Cn2nnc3ccccc32)n1C (stereo not given)	0	0	0	0	72.4
CCOc1nc(OCC)c2[nH]c(C(=O)O)c(Br)c2n1	0	-	0	-	-
CCn1ncc(Br)c1C(=O)Nc1ccc(OC(F)(F)F)cc1	0	0	0	0	-
O=C(c1cccc(OCc2ccccc2)c1)N1CCOCC1	0	0	0	0	0
CCOCCn1ccc2c(OCC(=O)Nc3cc(OC)ccc3OC)cccc2c1=O	52.6	0	0	0	-
O=C1C=C(c2n[nH]nc2-c2ccccc2)C[C@@H](c2ccc(F)cc2)C1	0	-	0	-	-
Cc1cc(C(=O)OCC(=O)NC(C)c2ccc(F)cc2)c(C)o1 (stereo not given)	0	0	0	0	-
CC(C)N1CCC(C)(C(=O)Nc2cc(-c3ccccc3)nn2C)C1 (stereo not given)	0	-	0	-	-
CC(=O)Nc1ccc(OCC(O)Cn2c3ccccc3c3ccccc32)c(C)c1 (stereo not given)	0	0	0	0	0
O=C(CCSc1ccccc1)NC(=O)COC(=O)C1CCCCC1	0	0	0	0	70.2
C=C/C(C)=C/[C@@]1(C)SC(=O)C(C)=C1O	-	-	-	-	0
O=C(OCc1ccccc1)N1CCC2CC1c1c2cccc1N1CCOCC1 (stereo not given)	0	-	0	-	-
COc1ccc(CCNc2ncnc3sccc23)cc1OC	0	0	0	0	70
CCC(Oc1cc(Cl)ccc1Cl)C(=O)NNC(=O)CCC(=O)O (stereo not given)	0	0	0	0	0
CCC(CC)NC(=O)COC(=O)c1ccc(OCC(=O)Nc2ccccc2OC)c(OC)c1	0	0	0	0	82
CCc1nnc(NC(=O)Cn2nc(-c3ccc(OC)c(OC)c3)ccc2=O)s1	0	0	0	0	0
COc1ccccc1NC(=O)CSc1ccc2nnc(-c3ccc(C)cc3)n2n1	69	0	0	0	0
Cc1cc(C)n(-c2nc(NCC(C)O)c3c4c(sc3n2)COC(C)(C)C4)n1 (stereo not given)	0	0	0	0	0
COc1cccc(NCc2cc(=O)oc3cc(C)c(O)cc23)c1	0	0	0	0	-
O=C(COc1ccc(Cl)cc1)N/N=C/c1cccc2cccnc12	0	0	0	0	-
SMILES	H9c2 protect	UPR XBP1 act	hiPSC survival	CHOP UPR activ	CHOP inhibitor
Fc1ccc(CN2CCN(C(=S)NCCc3ccccc3)CC2)c(Cl)c1	0	0	0	0	84.8
Cc1ccc(NC(=O)C(OC(=O)c2ccc(NC(N)=O)cc2)c2ccccc2)cc1Cl (stereo not given)	0	0	0	0	91
CCc1nc2c(OCC=C(C)C)cccn2c1N(C)C(=O)c1ccc(OC)cc1	0	-	0	-	-
S=c1[nH]nc(-c2ccncc2)n1/N=C/C(Cl)=C\c1ccccc1	0	0	0	0	76.0
COCCCN1C(=O)C(CC(=O)NCc2cccs2)CC(C(=O)N(C)C)=C1C (stereo not given)	0	-	0	-	-
O=C(Nc1ccccc1Sc1ccccc1)c1ccccc1	0	0	0	0	92
O=C(CCN1C(=O)/C(=C/C=C/c2ccccc2)SC1=S)Nc1ccccn1	0	0	0	0	85
O=C1CSC(=S)N1N=Cc1c(O)ccc2ccccc12	56.3	-	0	-	-
CCn1c(C2CC(=O)N(c3cc(C)cc(C)c3)C2)nc2ccccc21 (stereo not given)	0	0	0	0	75
O=C(COC(=O)c1c2c(nc3ccccc13)/C(=C/c1cccc([N+](=O)[O-])c1)CCC2)NC1CCS(=O)(=O)C1 (stereo not given)	58.8	0	0	0	0
CCOC(=O)c1[nH]c2ccccc2c1NC(=O)Nc1ccc(OC)cc1	0	0	0	0	87
CCOc1cc(OCC)cc(C(=O)N2CCC[C@H]2C(=O)N2CCC[C@H]2C(=O)N[C@H](C)c2ccccc2)c1	-	-	0	-	-
Cc1cccc(C)c1OCCn1nc(C(=O)O)c2ccccc2c1=O	57	0	0	0	72
COc1cc(C2c3c(oc4ccccc4c3=O)C(=O)N2c2ccc(C)cn2)ccc1O (stereo not given)	63	0	0	0	0
Cc1cc(C)n2nc(C(=O)OCC(=O)N(CC(C)C)C3CCS(=O)(=O)C3)nc2n1 (stereo not given)	0	0	0	0	-
CCN(CC(=O)Nc1ccc(NC(C)=O)cc1)C(=O)CCCc1nc2ccccc2c(=O)[nH]1	0	0	0	0	-
Cc1ccn2c(NC3CCCC3)c(-c3ccccn3)nc2c1	0	0	0	0	0
NC(N)=NCCCS(=O)(=O)Nc1ccc(Nc2c3ccccc3nc3cc([N+](=O)[O-])ccc23)cc1	0	-	0	-	-
COc1ccc(C(=O)NCC(c2ccco2)N2CCOCC2)cc1 (stereo not given)	0	-	0	-	-
Cc1ccc(N=CC2=C(O)CC(c3ccco3)CC2=O)cc1 (stereo not given)	0	0	0	0	0
CCOC(=O)c1c(C)[nH]c(O)c1C=Nc1ccc(C(F)(F)F)cc1	0	0	0	0	82
Cc1ccc(N(CC(O)Cn2c3ccccc3c3ccccc32)S(C)(=O)=O)cc1 (stereo not given)	0	0	0	0	83
O=C(O)c1ccc(/C=C/c2nc3ccccc3c(=O)[nH]2)cc1	0	0	0	0	-
Cc1ccc(C(=O)CC(=O)c2cccc(F)c2)c(O)c1	0	0	0	0	89
CCOC(=O)C1=C(C)NC2=C(C(=O)c3ccccc32)C1c1ccc([N+](=O)[O-])o1 (stereo not given)	60.9	0	0	0	0
O=[N+]([O-])c1ccccc1/C=C/C=N/n1c(-c2ccc(Cl)cc2)n[nH]c1=S	0	0	0	0	81.7
COc1ccc(OCc2cccc(C(=O)NN)c2)cc1	0	0	0	0	72
CCc1c(C(=O)Nc2ccc(OC)cc2)[nH]c(C)c1C(C)=O	0	0	21.7	0	0
COc1ccc(CNC(=O)CC[C@H]2O[C@@H](n3ccc(=O)[nH]c3=O)[C@H](O)[C@@H]2O)cc1	0	-	0	-	-
CC(=O)c1sc(NC(=O)COc2ccc(Cl)cc2C)nc1C	0	0	0	0	0

High-throughput results from PubChem BioAssay.
